Laboratory results from ChEMBL document CHEMBL1275377, “Structure-based design, synthesis, and structure-activity relationship studies of HIV-1 protease inhibitors incorporating phenyloxazolidinones” (J Med Chem, 2010).

Test system: Human immunodeficiency virus 1
Assay: Antiviral activity against Human immunodeficiency virus 1 clade C isolated from HIV-AIDS patient
Type: functional, organism-based

Compared with `CC(C)CN(C[C@@H](O)[C@H](Cc1ccccc1)NC(=O)[C@@H]1CN(c2cccc(S(C)(=O)=O)c2)C(=O)O1)S(=O)(=O)c1ccc2ncsc2c1`, `CC(C)CN(C[C@@H](O)[C@H](Cc1ccccc1)NC(=O)[C@@H]1CN(c2cccc(N)c2)C(=O)O1)S(=O)(=O)c1ccc2ncsc2c1` is 2.3-fold lower in EC50: 5.7 nM for the first, 2.5 nM for the second.

First: CC(C)CN(C[C@@H](O)[C@H](Cc1ccccc1)NC(=O)[C@@H]1CN(c2cccc([N+](=O)[O-])c2)C(=O)O1)S(=O)(=O)c1ccc2ncsc2c1
Second: CC(=O)Nc1cccc(N2C[C@@H](C(=O)N[C@@H](Cc3ccccc3)[C@H](O)CN(CC(C)C)S(=O)(=O)c3ccc4ncsc4c3)OC2=O)c1
The EC50 of the first is 1.7-fold higher: 16.3 nM for the first, 9.5 nM for the second. The second is the more potent here.

`COc1ccc(S(=O)(=O)N(CC(C)C)C[C@@H](O)[C@H](Cc2ccccc2)NC(=O)[C@@H]2CN(c3cccc(N)c3)C(=O)O2)cc1` and `CC(C)CN(C[C@@H](O)[C@H](Cc1ccccc1)NC(=O)[C@@H]1CN(c2cccc(N)c2)C(=O)O1)S(=O)(=O)c1ccc2c(c1)OCO2` are within 1.5-fold of each other in EC50: 9.4 nM for the first, 12.3 nM for the second.

With `CC(=O)Nc1cccc(N2C[C@@H](C(=O)N[C@@H](Cc3ccccc3)[C@H](O)CN(CC(C)C)S(=O)(=O)c3ccc4c(c3)OCO4)OC2=O)c1` the EC50 was 21.1 nM.

Test system: Human immunodeficiency virus 1
Assay: Antiviral activity against Human immunodeficiency virus 1 clade A isolated from HIV-AIDS patient
Type: functional, organism-based

Going from `CC(C)CN(C[C@@H](O)[C@H](Cc1ccccc1)NC(=O)[C@@H]1CN(c2cccc(S(C)(=O)=O)c2)C(=O)O1)S(=O)(=O)c1ccc2ncsc2c1` to `CC(C)CN(C[C@@H](O)[C@H](Cc1ccccc1)NC(=O)[C@@H]1CN(c2cccc(N)c2)C(=O)O1)S(=O)(=O)c1ccc2ncsc2c1`, the EC50 falls from 4.1 nM to 2.6 nM (1.6-fold). The second is the more potent here.

`CC(C)CN(C[C@@H](O)[C@H](Cc1ccccc1)NC(=O)[C@@H]1CN(c2cccc([N+](=O)[O-])c2)C(=O)O1)S(=O)(=O)c1ccc2ncsc2c1` and `CC(=O)Nc1cccc(N2C[C@@H](C(=O)N[C@@H](Cc3ccccc3)[C@H](O)CN(CC(C)C)S(=O)(=O)c3ccc4ncsc4c3)OC2=O)c1` are within 1.5-fold of each other in EC50: 11.5 nM for the first, 10.1 nM for the second.

`COc1ccc(S(=O)(=O)N(CC(C)C)C[C@@H](O)[C@H](Cc2ccccc2)NC(=O)[C@@H]2CN(c3cccc(N)c3)C(=O)O2)cc1` and `CC(C)CN(C[C@@H](O)[C@H](Cc1ccccc1)NC(=O)[C@@H]1CN(c2cccc(N)c2)C(=O)O1)S(=O)(=O)c1ccc2c(c1)OCO2` are within 1.5-fold of each other in EC50: 8.5 nM for the first, 6.1 nM for the second.

In the case of `CC(=O)Nc1cccc(N2C[C@@H](C(=O)N[C@@H](Cc3ccccc3)[C@H](O)CN(CC(C)C)S(=O)(=O)c3ccc4c(c3)OCO4)OC2=O)c1`, the EC50 is reported as 9 nM.

Test system: Human immunodeficiency virus 1
Assay: Antiviral activity against multidrug resistant Human immunodeficiency virus 1 harboring protease M46I, I54V, V82A and L90M mutant
Type: functional, organism-based
Outline: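 Drug susceptibility assay run by an outside contract lab. Panel: patient-derived wild-type HIV-1 clades A, B and C; MDR1 carrying protease M46I, I54V, V82A, L90M; MDR control MDRC4; and an NL4-3-derived clade B wild-type control (CNDO). The PR/RT regions of these strains were sequenced and deposited.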

`CC(C)CN(C[C@@H](O)[C@H](Cc1ccccc1)NC(=O)[C@@H]1CN(c2cccc(S(C)(=O)=O)c2)C(=O)O1)S(=O)(=O)c1ccc2ncsc2c1` and `CC(C)CN(C[C@@H](O)[C@H](Cc1ccccc1)NC(=O)[C@@H]1CN(c2cccc(N)c2)C(=O)O1)S(=O)(=O)c1ccc2ncsc2c1` are within 1.5-fold of each other in EC50: 9.4 nM for the first, 11.9 nM for the second.

`CC(C)CN(C[C@@H](O)[C@H](Cc1ccccc1)NC(=O)[C@@H]1CN(c2cccc([N+](=O)[O-])c2)C(=O)O1)S(=O)(=O)c1ccc2ncsc2c1` and `CC(=O)Nc1cccc(N2C[C@@H](C(=O)N[C@@H](Cc3ccccc3)[C@H](O)CN(CC(C)C)S(=O)(=O)c3ccc4ncsc4c3)OC2=O)c1` are within 1.5-fold of each other in EC50: 33.8 nM for the first, 25.4 nM for the second.

`COc1ccc(S(=O)(=O)N(CC(C)C)C[C@@H](O)[C@H](Cc2ccccc2)NC(=O)[C@@H]2CN(c3cccc(N)c3)C(=O)O2)cc1` and `CC(C)CN(C[C@@H](O)[C@H](Cc1ccccc1)NC(=O)[C@@H]1CN(c2cccc(N)c2)C(=O)O1)S(=O)(=O)c1ccc2c(c1)OCO2` are within 1.5-fold of each other in EC50: 19 nM for the first, 27.9 nM for the second.

With `CC(=O)Nc1cccc(N2C[C@@H](C(=O)N[C@@H](Cc3ccccc3)[C@H](O)CN(CC(C)C)S(=O)(=O)c3ccc4c(c3)OCO4)OC2=O)c1` the EC50 was 41.9 nM.

Test system: Human immunodeficiency virus 1
Assay: Antiviral activity against Human immunodeficiency virus 1 clade B isolated from HIV-AIDS patient
Type: functional, organism-based

First: CC(C)CN(C[C@@H](O)[C@H](Cc1ccccc1)NC(=O)[C@@H]1CN(c2cccc(S(C)(=O)=O)c2)C(=O)O1)S(=O)(=O)c1ccc2ncsc2c1
Second: CC(C)CN(C[C@@H](O)[C@H](Cc1ccccc1)NC(=O)[C@@H]1CN(c2cccc(N)c2)C(=O)O1)S(=O)(=O)c1ccc2ncsc2c1
The EC50 of the first is 2.7-fold higher: 3.5 nM for the first, 1.3 nM for the second. The second is the more potent here.

`CC(C)CN(C[C@@H](O)[C@H](Cc1ccccc1)NC(=O)[C@@H]1CN(c2cccc([N+](=O)[O-])c2)C(=O)O1)S(=O)(=O)c1ccc2ncsc2c1` and `CC(=O)Nc1cccc(N2C[C@@H](C(=O)N[C@@H](Cc3ccccc3)[C@H](O)CN(CC(C)C)S(=O)(=O)c3ccc4ncsc4c3)OC2=O)c1` are within 1.5-fold of each other in EC50: 5.7 nM for the first, 7.7 nM for the second.

`COc1ccc(S(=O)(=O)N(CC(C)C)C[C@@H](O)[C@H](Cc2ccccc2)NC(=O)[C@@H]2CN(c3cccc(N)c3)C(=O)O2)cc1` and `CC(C)CN(C[C@@H](O)[C@H](Cc1ccccc1)NC(=O)[C@@H]1CN(c2cccc(N)c2)C(=O)O1)S(=O)(=O)c1ccc2c(c1)OCO2` are within 1.5-fold of each other in EC50: 3 nM for the first, 2.8 nM for the second.

With `CC(=O)Nc1cccc(N2C[C@@H](C(=O)N[C@@H](Cc3ccccc3)[C@H](O)CN(CC(C)C)S(=O)(=O)c3ccc4c(c3)OCO4)OC2=O)c1` the EC50 was 6.3 nM.

Test system: Human immunodeficiency virus 1
Assay: Antiviral activity against wild type Human immunodeficiency virus 1
Type: functional, organism-based

First: CC(C)CN(C[C@@H](O)[C@H](Cc1ccccc1)NC(=O)[C@@H]1CN(c2cccc(S(C)(=O)=O)c2)C(=O)O1)S(=O)(=O)c1ccc2ncsc2c1
Second: CC(C)CN(C[C@@H](O)[C@H](Cc1ccccc1)NC(=O)[C@@H]1CN(c2cccc(N)c2)C(=O)O1)S(=O)(=O)c1ccc2ncsc2c1
The EC50 of the first is 2.9-fold higher: 5 nM for the first, 1.7 nM for the second. The second is the more potent here.

`CC(C)CN(C[C@@H](O)[C@H](Cc1ccccc1)NC(=O)[C@@H]1CN(c2cccc([N+](=O)[O-])c2)C(=O)O1)S(=O)(=O)c1ccc2ncsc2c1` and `CC(=O)Nc1cccc(N2C[C@@H](C(=O)N[C@@H](Cc3ccccc3)[C@H](O)CN(CC(C)C)S(=O)(=O)c3ccc4ncsc4c3)OC2=O)c1` are within 1.5-fold of each other in EC50: 7.3 nM for the first, 5.8 nM for the second.

Going from `COc1ccc(S(=O)(=O)N(CC(C)C)C[C@@H](O)[C@H](Cc2ccccc2)NC(=O)[C@@H]2CN(c3cccc(N)c3)C(=O)O2)cc1` to `CC(C)CN(C[C@@H](O)[C@H](Cc1ccccc1)NC(=O)[C@@H]1CN(c2cccc(N)c2)C(=O)O1)S(=O)(=O)c1ccc2c(c1)OCO2`, the EC50 rises from 4 nM to 7.1 nM (1.8-fold). The first is the more potent here.

`CC(=O)Nc1cccc(N2C[C@@H](C(=O)N[C@@H](Cc3ccccc3)[C@H](O)CN(CC(C)C)S(=O)(=O)c3ccc4c(c3)OCO4)OC2=O)c1` showed an EC50 of 10.9 nM.

Test system: Human immunodeficiency virus 1
Assay: Antiviral activity against multidrug resistant Human immunodeficiency virus 1 MDRC4
Type: functional, organism-based

`CC(C)CN(C[C@@H](O)[C@H](Cc1ccccc1)NC(=O)[C@@H]1CN(c2cccc(S(C)(=O)=O)c2)C(=O)O1)S(=O)(=O)c1ccc2ncsc2c1` and `CC(C)CN(C[C@@H](O)[C@H](Cc1ccccc1)NC(=O)[C@@H]1CN(c2cccc(N)c2)C(=O)O1)S(=O)(=O)c1ccc2ncsc2c1` are within 1.5-fold of each other in EC50: 10.5 nM for the first, 14.6 nM for the second.

`CC(C)CN(C[C@@H](O)[C@H](Cc1ccccc1)NC(=O)[C@@H]1CN(c2cccc([N+](=O)[O-])c2)C(=O)O1)S(=O)(=O)c1ccc2ncsc2c1` and `CC(=O)Nc1cccc(N2C[C@@H](C(=O)N[C@@H](Cc3ccccc3)[C@H](O)CN(CC(C)C)S(=O)(=O)c3ccc4ncsc4c3)OC2=O)c1` are within 1.5-fold of each other in EC50: 37.7 nM for the first, 29.5 nM for the second.

`COc1ccc(S(=O)(=O)N(CC(C)C)C[C@@H](O)[C@H](Cc2ccccc2)NC(=O)[C@@H]2CN(c3cccc(N)c3)C(=O)O2)cc1` and `CC(C)CN(C[C@@H](O)[C@H](Cc1ccccc1)NC(=O)[C@@H]1CN(c2cccc(N)c2)C(=O)O1)S(=O)(=O)c1ccc2c(c1)OCO2` are within 1.5-fold of each other in EC50: 36.4 nM for the first, 35.4 nM for the second.

With `CC(=O)Nc1cccc(N2C[C@@H](C(=O)N[C@@H](Cc3ccccc3)[C@H](O)CN(CC(C)C)S(=O)(=O)c3ccc4c(c3)OCO4)OC2=O)c1` the EC50 was 46.9 nM.
